Assay results from different studies.
Target: Casein kinase I isoform gamma-2 (CSNK1G2, Homo sapiens, UniProt P78368)

Compound | observed | action | technique | tested at | quantity | value
C[C@@H]1CCN(C(=O)CC#N)C[C@@H]1N(C)c1ncnc2[nH]ccc12 | cell-free assay | inhibitor | – | 0.5 µM | remaining signal | 95.4%
Nc1cnc(N2CCc3cc(S(=O)(=O)Nc4c(F)cc(Cl)cc4F)cc(N4CCCC4=O)c32)nc1 | cell-free assay | – | competition with immobilised ligand | 1 µM | remaining binding | 88%
Nc1ncnc2occ(-c3ccc(NC(=O)Nc4cc(C(F)(F)F)ccc4F)cc3)c12 | cell-free assay | inhibitor | – | 20 µM | remaining signal | 6.8%
CN1CCN(c2cnc3c(C4CCN(C(=O)c5ccc(OC(F)(F)F)cc5N)CC4)ncnc3c2)CC1 | cell-free assay | – | competition with immobilised ligand | 1 µM | remaining binding | 100%
COc1cc2ncnc(Nc3ccc(F)c(Cl)c3)c2cc1OCCCN1CCOCC1 | cell-free assay | – | – | 0.5 µM | remaining signal | 98.1%
CC(C)(C)c1nc2c(s1)c1nc(N)ncc1c1ccc(NS(=O)(=O)c3c(F)cccc3F)c(F)c12 | enzyme activity | inhibitor | radiometric | 1 µM | remaining activity | 104%
CN(CCCC(F)(F)F)c1nccc(-c2cnn3ncccc23)n1 | binding | – | – | 1 µM | remaining binding | 100%
NS(=O)(=O)c1cc(NC(=O)C2(c3ccccc3Cl)CC2)ccc1Oc1cccc(Cl)c1 | cell-free assay | – | competition with immobilised ligand | 1 µM | remaining binding | 82%
CNC(=O)c1cc(Oc2ccc(NC(=O)Nc3ccc(Cl)c(C(F)(F)F)c3)cc2)ccn1 | enzyme activity | inhibitor | – | 10 µM | inhibition | -4%
CC(C)(O)[C@H]1CC[C@H](Nc2ccc3ncc(-c4cccc(C(F)(F)F)c4)n3n2)CC1 | enzyme activity | inhibitor | – | 1 µM | remaining activity | 96.1%
Cc1ccc(NC(=O)c2ccc(C)c(C(F)(F)F)c2)cc1C#Cc1nn(C2CCC(O)CC2)c2ncnc(N)c12 (stereo not shown) | cell-free assay | – | – | 10 µM | remaining signal | 114%
CCCS(=O)(=O)Nc1ccc(F)c(C(=O)c2c[nH]c3ncc(-c4ccc(Cl)cc4)cc23)c1F | enzyme activity | inhibitor | – | 1 µM | inhibition | < 10%
C[C@H](NC(=O)c1cnc2n1[C@](C)(Cc1ccc(C#N)cc1)C(=O)N2c1cc(Cl)c(F)c(Cl)c1)C(=O)NC1(c2ccccn2)CC1 | cell-free assay | – | competition with immobilised ligand | 1 µM | remaining binding | 90%
CS(=O)(=O)Nc1cccc(-c2csc(NC(=O)CSc3nc4nccnc4c(=O)n3CCc3ccccc3)n2)c1 | enzyme activity | inhibitor | – | 10 µM | inhibition | 8%
O=C1NC(=O)c2cc(Nc3ccc(F)cc3)c(Nc3ccc(F)cc3)cc21 | cell-free assay | – | – | 0.5 µM | remaining signal | 97.5%
Cc1ccc(C(=O)Nc2ccc(CN3CCN(C)CC3)c(C(F)(F)F)c2)cc1C#Cc1cnc2cccnn12 | enzyme activity | inhibitor | – | 23.5 nM | remaining activity | 96%
C[C@@H]1CN(c2cc(-c3n[nH]c4ccc(OC5(C)CC5)cc34)ncn2)C[C@H](C)O1 | cell-free assay | – | competition with immobilised ligand | 0.1 µM | remaining binding | 100%
COc1cc(Nc2cnc(C#N)c(O[C@H](C)CN(C)C)n2)ncc1-c1cnn(C)c1 | enzyme activity | inhibitor | radiometric | 1 µM | remaining activity | 101%
COc1cc(Nc2c(C#N)cnc3cc(OCCCN4CCN(C)CC4)c(OC)cc23)c(Cl)cc1Cl | cell-free assay | – | – | 0.5 µM | remaining signal | 98.3%
Cc1sc(C(=O)NC2COC2)cc1-n1cc(NC(=O)Nc2c(F)cccc2Cl)cn1 | enzyme activity | inhibitor | – | 10 µM | remaining activity | 104%
C[C@@H](c1cccc(C#N)c1)n1cc(Cl)cc(C(N)=O)c1=N | cell-free assay | – | competition with immobilised ligand | 1 µM | remaining binding | 100%
COc1cc2ncnc(Nc3ccc(Oc4ccccc4)c(C)c3C)c2cc1OC | enzyme activity | inhibitor | – | 1 µM | inhibition | 1%
